Published values of several laboratories.
Lines come from different studies, so protocols differ.
Target: Calcium/calmodulin-dependent protein kinase kinase 2 (CAMKK2, Homo sapiens, UniProt Q96RR4)

`CNC(=O)c1cc(Oc2ccc(NC(=O)Nc3ccc(Cl)c(C(F)(F)F)c3)cc2)ccn1` has a remaining signal of 103% (cell-free assay; 0.5 µM).
`CS(=O)(=O)Nc1cccc(-c2csc(NC(=O)CSc3nc4nccnc4c(=O)n3CCc3ccccc3)n2)c1` gave an inhibition of 4% (enzyme activity; inhibitor; 10 µM).
For `Cn1c2c(Cl)c(Cl)ccc2c2cn[nH]c(=O)c21`, the ΔTm was 0.4 °C (thermal stability; DSF; 10 µM).
`O=C1Nc2ccc(Cl)cc2C1=Cc1cc(Cl)c(O)c(Cl)c1` gave a remaining signal of 51.5% (cell-free assay; 0.5 µM).
The remaining activity of `COc1cc(Nc2cnc(C#N)c(O[C@H](C)CN(C)C)n2)ncc1-c1cnn(C)c1` is reported as 103% (enzyme activity; inhibitor; radiometric; 1 µM).
The remaining binding of `CCOCCn1cc(C(=O)Nc2ccc(-n3nc(-c4cccnc4)cc3C(F)(F)F)cn2)ccc1=O` is reported as 100% (cell-free assay; competition with immobilised ligand; 1 µM).
For `Nc1ncnc2occ(-c3ccc(NC(=O)Nc4cc(C(F)(F)F)ccc4F)cc3)c12`, the remaining signal was 24% (cell-free assay; inhibitor; 20 µM).
With `O=C(Nc1cnn(-c2csc(C(=O)NC3COC3)c2)c1)Nc1c(F)cccc1Cl` the remaining activity was 81% (enzyme activity; inhibitor; 5 µM).
With `Nc1nc(Nc2ccccc2)sc1C(=O)c1c(F)cccc1F` the remaining activity was 12% (enzyme activity; inhibitor; 10 µM).
The ΔTm of `COc1cc2nccc(Oc3ccc(NC(=O)Nc4ccc(F)cc4F)c(F)c3)c2cc1OC` is reported as 5 to 10 °C (thermal stability; DSF; 10 µM).
`CS(=O)(=O)CCNCc1ccc(-c2ccc3ncnc(Nc4ccc(OCc5cccc(F)c5)c(Cl)c4)c3c2)o1` gave a remaining signal of 101% (cell-free assay; 0.5 µM).
The remaining activity of `CC(C)(C)C(=O)c1sc(NC2CCCCC2)nc1N` is reported as 83% (enzyme activity; inhibitor; 10 µM).
`COc1cc(-c2cn(C3CCc4ccccc4N(CC(F)(F)F)C3=O)nn2)ccc1-n1ccc(C)n1` (centres unmarked) gave a remaining binding of 100% (cell-free assay; competition with immobilised ligand; 1 µM).
With `CC(C)(C)c1nc2c(s1)c1nc(N)ncc1c1ccc(NS(=O)(=O)c3c(F)cccc3F)c(F)c12` the remaining activity was 107% (enzyme activity; inhibitor; radiometric; 1 µM).
For `CCN1CCC2(CC1)NC(=O)c1c(c3ccc(Cl)c(Cl)c3n1C)C2C#N` (racemic), the ΔTm was 0.5 °C (thermal stability; DSF; 10 µM).
With `CN1CCN(c2cnc3c(C4CCN(C(=O)c5ccc(OC(F)(F)F)cc5N)CC4)ncnc3c2)CC1` the remaining binding was 100% (cell-free assay; competition with immobilised ligand; 1 µM).
`CC(C)(O)[C@H]1CC[C@H](Nc2ccc3ncc(-c4cccc(C(F)(F)F)c4)n3n2)CC1` gave a remaining activity of 96.9% (enzyme activity; inhibitor; 1 µM).
The remaining activity of `Cn1c(=O)n(-c2ccc(C(C)(C)C#N)cc2)c2c3cc(-c4cnc5ccccc5c4)ccc3ncc21` is reported as 61% (enzyme activity; inhibitor; 10 µM).
`FC(F)(F)Oc1cccc(-c2cnc3ccc(-c4ccncc4)nn23)c1` has an activity vs control of 60% (enzyme activity; inhibitor; radiometric; 5 µM).
With `CS(=O)(=O)c1cc(C2(NC(=O)c3cncc4c3cnn4-c3ccc(F)cc3)CC2)ccn1` the remaining binding was 75% (cell-free assay; competition with immobilised ligand; 1 µM).
For `Cc1ccc(C(=O)NCc2ccsc2)cc1C#Cc1cn(C(C)C)c2ncnc(N)c12`, the activity vs control was 110% (enzyme activity; inhibitor; 1 µM).
`CCS(=O)(=O)c1cc2cc(C[C@@](O)(CC(C)(C)c3ccc(F)cc3C(N)=O)C(F)(F)F)[nH]c2cn1` gave a remaining binding of 56% (cell-free assay; competition with immobilised ligand; 1 µM).
`FC(F)c1nc2ccccc2n1-c1nc(N2CCOCC2)nc(N2CCOCC2)n1` has a remaining activity of 87% (enzyme activity; inhibitor; 10 µM).
`Cc1noc([C@H]2C[C@@H](c3ccc(C(F)(F)F)cc3)CN(C(=O)N3CCS(=O)(=O)C3)C2)n1` has a remaining binding of 100% (cell-free assay; competition with immobilised ligand; 1 µM).
`Cc1ccc(C(=O)Nc2ccc(CN3CCN(C)CC3)c(C(F)(F)F)c2)cc1C#Cc1cnc2cccnn12` gave a remaining activity of 83% (enzyme activity; inhibitor; 23.5 nM).
`Cc1c[nH]c2nccc(Oc3c(F)cc(Nc4cc(Cl)nc(N)n4)cc3F)c12` has a remaining binding of 98% (cell-free assay; competition with immobilised ligand; 0.1 µM).
`Cn1c2c(Cl)c(Cl)ccc2c2cc[nH]c(=O)c21` gave a ΔTm of 0.6 °C (thermal stability; DSF; 10 µM).
`O=C(Nc1ccc(Oc2ccc(F)cc2)cc1)N1CCc2ncccc2[C@H]1c1ccc(F)cc1` has a remaining binding of 100% (cell-free assay; competition with immobilised ligand; 1 µM).
`CCCCNc1ncc2c(-c3ccc(F)cc3)nn(C[C@H]3CC[C@H](N)CC3)c2n1` gave an inhibition of 33.4% (target engagement in cells; inhibitor; chemoproteomics; 20 mM).
